In ChEMBL document CHEMBL4359877, “Identification of benzothiazinones containing an oxime functional moiety as new anti-tuberculosis agents” (Eur J Med Chem, 2019):
In brackets after ≈: the same amount, converted by molar mass.

Key:
[1] = system: Mycobacterium tuberculosis; experiment: Antimycobacterial activity against multidrug-resistant Mycobacterium tuberculosis isolate 16995 assessed as reduction in bacterial cell growth incubated for 7 days by microplate alamar blue assay; type: functional; conditions: isolate 16995, 168 h
Procedure, shortened: (§1)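 MABA: H37Rv or clinical MDR isolates (resistant to INH and RFP, Beijing Chest Hospital patients) grown to late log phase in 7H9 with glycerol, Tween 80 and ADC, washed, filtered and frozen. Two-fold compound dilutions with 2 × 10⁵ CFU per well, 37 °C; Alamar blue plus Tween 80 added on day 7, fluorescence (ex 530/em 590) read after 16–24 h. MIC = lowest concentration giving ≥90% fluorescence reduction versus mean of bacterium-only controls; RIF and INH as positive controls.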

[2] = system: Mycobacterium tuberculosis; experiment: Antimycobacterial activity against multidrug-resistant Mycobacterium tuberculosis isolate 16833 assessed as reduction in bacterial cell growth incubated for 7 days by microplate alamar blue assay; type: functional; conditions: isolate 16833, 168 h; procedure, shortened: as §1

Work on `CCON=C1CCC(CN2CCN(c3nc(=O)c4cc(C(F)(F)F)cc([N+](=O)[O-])c4s3)[C@@H](C)C2)CC1` (some centres undefined) yielded an MIC90 [1] of less than 0.016 µg/mL and an MIC90 [2] of less than 0.016 µg/mL.
`CCON=C1CCC(CN2CCN(c3nc(=O)c4cc(C(F)(F)F)cc([N+](=O)[O-])c4s3)C[C@@H]2C)CC1` (some centres undefined) showed an MIC90 [1] of less than 0.016 µg/mL and an MIC90 [2] of less than 0.016 µg/mL.
Molecule `CCO/N=C(\C)CN1CCN(c2nc(=O)c3cc(C(F)(F)F)cc([N+](=O)[O-])c3s2)CC1` has an MIC90 [1] of 0.01 µg/mL (≈ 0.0218 µM) and an MIC90 [2] of less than 0.016 µg/mL.
`CON=C1CCC(CN2CCN(c3nc(=O)c4cc(C(F)(F)F)cc([N+](=O)[O-])c4s3)CC2C)CC1` (centres undefined) showed an MIC90 [1] of less than 0.016 µg/mL and an MIC90 [2] of less than 0.016 µg/mL.
`CCON=C1CCC(CN2CCN(c3nc(=O)c4cc(C(F)(F)F)cc([N+](=O)[O-])c4s3)C[C@H]2C)CC1` (some centres undefined) gave an MIC90 [1] of less than 0.016 µg/mL and an MIC90 [2] of less than 0.016 µg/mL.
In the case of `CON=C1CCC(CN2C(C)CN(c3nc(=O)c4cc(C(F)(F)F)cc([N+](=O)[O-])c4s3)CC2C)CC1` (centres undefined), the MIC90 [1] was less than 0.016 µg/mL and the MIC90 [2] was less than 0.016 µg/mL.
`NNC(=O)c1ccncc1` [ISONIAZID] gave an MIC90 [1] greater than 40 µg/mL and an MIC90 [2] greater than 40 µg/mL.
In the case of `O=c1nc(N2CCN(CC3CCCCC3)CC2)sc2c([N+](=O)[O-])cc(C(F)(F)F)cc12` [MACOZINONE], the MIC90 [1] was less than 0.016 µg/mL and the MIC90 [2] was less than 0.016 µg/mL.
`CCON=C1CCC(CN2CCN(c3nc(=O)c4cc(C(F)(F)F)cc([N+](=O)[O-])c4s3)CC2C)CC1` (centres undefined) was tested, and the MIC90 [1] was less than 0.016 µg/mL and the MIC90 [2] was less than 0.016 µg/mL.
For `CO/N=C(\C)CCN1CCN(c2nc(=O)c3cc(C(F)(F)F)cc([N+](=O)[O-])c3s2)CC1`, the MIC90 [1] was less than 0.016 µg/mL and the MIC90 [2] was 0.017 µg/mL (≈ 0.037 µM).
In the case of `CO[C@H]1/C=C/O[C@@]2(C)Oc3c(C)c(O)c4c(O)c(c(/C=N/N5CCN(C)CC5)c(O)c4c3C2=O)NC(=O)/C(C)=C\C=C\[C@H](C)[C@H](O)[C@@H](C)[C@@H](O)[C@@H](C)[C@H](OC(C)=O)[C@@H]1C` [RIFAMPIN], the MIC90 [1] was greater than 40 µg/mL and the MIC90 [2] was greater than 40 µg/mL.
`CON=C1CCC(CN2CCN(c3nc(=O)c4cc(C(F)(F)F)cc([N+](=O)[O-])c4s3)CC2)CC1` (centres undefined) showed an MIC90 [1] of less than 0.016 µg/mL and an MIC90 [2] of less than 0.016 µg/mL.
`C/C(CCN1CCN(c2nc(=O)c3cc(C(F)(F)F)cc([N+](=O)[O-])c3s2)CC1)=N\OCc1ccccc1` gave an MIC90 [1] of less than 0.016 µg/mL and an MIC90 [2] of less than 0.016 µg/mL.
`CCON=C1CC(CN2CCN(c3nc(=O)c4cc(C(F)(F)F)cc([N+](=O)[O-])c4s3)CC2)C1` (centres undefined) was tested, and the MIC90 [1] was less than 0.016 µg/mL and the MIC90 [2] was less than 0.016 µg/mL.
In the case of `C/C(CN1CCN(c2nc(=O)c3cc(C(F)(F)F)cc([N+](=O)[O-])c3s2)CC1)=N\OCc1ccccc1`, the MIC90 [1] was 0.01 µg/mL (≈ 0.0192 µM) and the MIC90 [2] was less than 0.016 µg/mL.
Work on `CCON=C1CCC(CN2CCN(c3nc(=O)c4cc(C(F)(F)F)cc([N+](=O)[O-])c4s3)CC2)CC1` (centres undefined) yielded an MIC90 [1] of less than 0.016 µg/mL and an MIC90 [2] of less than 0.016 µg/mL.
In the case of `CON=C1CCC(CN2CCN(c3nc(=O)c4cc(C(F)(F)F)cc([N+](=O)[O-])c4s3)C[C@@H]2C)CC1` (some centres undefined), the MIC90 [1] was less than 0.016 µg/mL and the MIC90 [2] was less than 0.016 µg/mL.
`CON=C1CCC(CN2CCN(c3nc(=O)c4cc(C(F)(F)F)cc([N+](=O)[O-])c4s3)C[C@H]2C)CC1` (some centres undefined) showed an MIC90 [1] of less than 0.016 µg/mL and an MIC90 [2] of less than 0.016 µg/mL.
In the case of `CCON=C1CCC(CN2C(C)CN(c3nc(=O)c4cc(C(F)(F)F)cc([N+](=O)[O-])c4s3)CC2C)CC1` (centres undefined), the MIC90 [1] was less than 0.016 µg/mL and the MIC90 [2] was less than 0.016 µg/mL.
`CON=C1CCC(CN2CCN(c3nc(=O)c4cc(C(F)(F)F)cc([N+](=O)[O-])c4s3)[C@@H](C)C2)CC1` (some centres undefined) gave an MIC90 [1] of less than 0.016 µg/mL and an MIC90 [2] of less than 0.016 µg/mL.
For `CCON=C1CCC(CN2CCN(c3nc(=O)c4cc(C(F)(F)F)cc([N+](=O)[O-])c4s3)[C@H](C)C2)CC1` (some centres undefined), the MIC90 [1] was less than 0.016 µg/mL and the MIC90 [2] was less than 0.016 µg/mL.
`CCO/N=C(\C)CCN1CCN(c2nc(=O)c3cc(C(F)(F)F)cc([N+](=O)[O-])c3s2)CC1` showed an MIC90 [1] of less than 0.016 µg/mL and an MIC90 [2] of less than 0.016 µg/mL.
